Experiments:
[1] = single agent, 3 consecutive days per week schedule; ref Tolcher et al, 2012; cited from earlier work
[2] = test system: α1-acid glycoprotein and albumin; details: ref Wu et al, 2012; cited from earlier work
γ-secretase = details: ref Luistro et al, 2009; cited from earlier work
[3] = Dose-limiting toxicities and recommended phase II dose; type: in vivo, human; details: cediranib daily, in combination with RO4929097; highest dose level completed
[4] = test system: circulating VEGF-A, VEGF-C, SDF-1; experiment: Circulating biomarker evaluation; type: in vivo, human; details: after dosing with cediranib (with RO4929097), cycle 1
Outline: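 Patients with advanced solid tumours. Blood was drawn before dosing on cycle 1 day 1, cycle 1 day 22 and cycle 2 day 1. Plasma VEGF-A, VEGF-B, VEGF-C, bFGF, SDF-1-alpha, IL-6 and IL-8 were measured by commercial ELISA kits following the manufacturer's protocol. Samples were run in duplicate, with a triplicate if values differed by more than 15%. Results were discarded unless at least two agreed within 15%.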

[5] = test system: VEGF receptors (VEGFR-1, VEGFR-2 and VEGFR-3), and c-Kit; details: ref Wedge et al, 2005; cited from earlier work

SMILES | Daily dose at which reversible CYP3A4 autoinduction was detected [1] | Plasma protein binding [2] | γ-Secretase inhibition (γ-secretase) | Recommended phase II dose (RP2D) [3] | Change of circulating SDF-1 [4] | Change of circulating VEGF-A [4] | Change of circulating VEGF-C [4] | Inhibition of VEGF signalling [5]
CC(C)(C(=O)NCC(F)(F)C(F)(F)F)C(=O)N[C@@H]1C(=O)Nc2ccccc2-c2ccccc21 [RO4929097] | above 24 mg | highly bound | potent and selective | – | – | – | – | –
COc1cc2c(Oc3ccc4[nH]c(C)cc4c3F)ncnc2cc1OCCCN1CCCC1 [cediranib] | – | – | – | 30 mg | Increases | Increases | Increases | highly potent inhibitor

From PMC3749563 (British Journal of Cancer, 2013)
